{
  "source": "ChEMBL document CHEMBL1133571",
  "about": "“Extended TIP(P) analogues as precursors for labeled delta-opioid receptor ligands” (J Med Chem, 2000)",
  "key": {"Mu-type opioid receptor": {"target": "Mu-type opioid receptor (Homo sapiens, UniProt P35372)", "sequence (P35372 whole entry)": "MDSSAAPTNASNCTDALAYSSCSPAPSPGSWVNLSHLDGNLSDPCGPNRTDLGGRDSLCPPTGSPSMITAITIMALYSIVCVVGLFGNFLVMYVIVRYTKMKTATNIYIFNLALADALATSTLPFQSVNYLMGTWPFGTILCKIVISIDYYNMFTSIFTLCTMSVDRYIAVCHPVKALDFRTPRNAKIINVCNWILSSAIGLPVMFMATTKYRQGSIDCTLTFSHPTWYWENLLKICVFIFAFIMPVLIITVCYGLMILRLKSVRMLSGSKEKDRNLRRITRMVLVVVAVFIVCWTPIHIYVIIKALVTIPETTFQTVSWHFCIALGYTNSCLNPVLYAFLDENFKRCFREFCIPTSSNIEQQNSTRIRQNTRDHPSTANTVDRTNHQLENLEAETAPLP", "test": "Affinity towards human Opioid receptor mu 1 on CHO cell membranes using [3H]DAMGO displacement.", "summary_of_the_method": "(§1)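 Membranes from CHO cells stably expressing cloned δ or µ receptors. Incubated 90 min at 22 °C with peptide concentrations up to 10 µM, 3 mM Mg2+, and peptidase inhibitors (10 µM bestatin, 30 µM captopril, 50 µM L-leucyl-L-leucine). Nonspecific binding measured with 10 µM unlabeled ligand. IC50 from nonlinear regression converted to Ki by Cheng-Prusoff (KD: [3H]DPDPE 0.5 nM, δ; [3H]DAMGO 0.644 nM, µ).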"}, "[1]": {"target": "Delta-type opioid receptor (Homo sapiens, UniProt P41143)", "sequence (P41143 whole entry)": "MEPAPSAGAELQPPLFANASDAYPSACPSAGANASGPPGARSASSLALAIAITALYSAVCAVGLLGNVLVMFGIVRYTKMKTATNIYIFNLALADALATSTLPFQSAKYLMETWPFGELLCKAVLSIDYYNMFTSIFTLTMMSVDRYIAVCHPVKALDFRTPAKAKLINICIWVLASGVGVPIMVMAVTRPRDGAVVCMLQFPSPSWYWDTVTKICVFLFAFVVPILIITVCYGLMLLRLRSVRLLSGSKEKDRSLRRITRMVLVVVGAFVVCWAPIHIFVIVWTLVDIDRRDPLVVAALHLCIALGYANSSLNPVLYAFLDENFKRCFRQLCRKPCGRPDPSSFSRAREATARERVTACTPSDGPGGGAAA", "test": "Affinity towards human Opioid receptor delta 1 on CHO cell membranes using [3H]DPDPE displacement.", "summary_of_the_method": "as §1"}},
  "note": "“And” between values parts separate entries of the source, which are not always exact repeats. Identical values can stand only once. Where a SMILES comes first, the peptide text is derived from it. [ ]: non-standard residue; d: D form. Tic = O=C(O)[C@@H]1Cc2ccccc2CN1",
  "data": [
    {"smiles": "NC(=O)[C@@H](CC(=O)O)NC(=O)[C@H](Cc1ccccc1)NC(=O)[C@H](Cc1ccccc1)NC(=O)[C@@H]1Cc2ccccc2CN1C(=O)[C@@H](N)Cc1ccc(O)cc1", "values": [
      {"measurement": "Ki", "setting": "Mu-type opioid receptor", "value": 3280, "unit": "nM"},
      {"measurement": "Ki", "setting": "[1]", "value": 10.3, "unit": "nM"}
    ]},
    {"smiles": "NC(=O)C[C@@H](NC(=O)[C@H](Cc1ccccc1)NC(=O)[C@H](Cc1ccccc1)NC(=O)[C@@H]1Cc2ccccc2CN1C(=O)[C@@H](N)Cc1ccc(O)cc1)C(=O)O", "values": [
      {"measurement": "Ki", "setting": "Mu-type opioid receptor", "value": 3200, "unit": "nM"},
      {"measurement": "Ki", "setting": "[1]", "value": 8.1, "unit": "nM"}
    ]},
    {"smiles": "NC(=O)C[C@H](NC(=O)[C@H](Cc1ccccc1)NC(=O)[C@H](Cc1ccccc1)NC(=O)[C@@H]1Cc2ccccc2CN1C(=O)[C@@H](N)Cc1ccc(O)cc1)C(=O)O", "values": [
      {"measurement": "Ki", "setting": "Mu-type opioid receptor", "value": "> 4500", "unit": "nM"},
      {"measurement": "Ki", "setting": "[1]", "value": 7.1, "unit": "nM"}
    ]},
    {"smiles": "NC(=O)[C@H](CC(=O)O)NC(=O)[C@H](Cc1ccccc1)NC(=O)[C@H](Cc1ccccc1)NC(=O)[C@@H]1Cc2ccccc2CN1C(=O)[C@@H](N)Cc1ccc(O)cc1", "values": [
      {"measurement": "Ki", "setting": "Mu-type opioid receptor", "value": "> 4000", "unit": "nM"},
      {"measurement": "Ki", "setting": "[1]", "value": 9.5, "unit": "nM"}
    ]},
    {"smiles": "CC(=O)NCCCC[C@H](NC(=O)[C@H](Cc1ccccc1)NC(=O)[C@@H]1Cc2ccccc2CN1C(=O)[C@@H](N)Cc1ccc(O)cc1)C(=O)O", "values": [
      {"measurement": "Ki", "setting": "Mu-type opioid receptor", "value": "> 4500", "unit": "nM"},
      {"measurement": "Ki", "setting": "[1]", "value": 27.8, "unit": "nM"}
    ]},
    {"smiles": "NC(=O)CC[C@@H](NC(=O)[C@H](Cc1ccccc1)NC(=O)[C@@H]1Cc2ccccc2CN1C(=O)[C@@H](N)Cc1ccc(O)cc1)C(=O)O", "values": [
      {"measurement": "Ki", "setting": "Mu-type opioid receptor", "value": "> 4500", "unit": "nM"},
      {"measurement": "Ki", "setting": "[1]", "value": 5, "unit": "nM"}
    ]},
    {"smiles": "NC(=O)CC[C@H](NC(=O)[C@H](Cc1ccccc1)NC(=O)[C@H](Cc1ccccc1)NC(=O)[C@@H]1Cc2ccccc2CN1C(=O)[C@@H](N)Cc1ccc(O)cc1)C(=O)O", "values": [
      {"measurement": "Ki", "setting": "Mu-type opioid receptor", "value": "> 4500", "unit": "nM"},
      {"measurement": "Ki", "setting": "[1]", "value": 9.7, "unit": "nM"}
    ]},
    {"smiles": "NC(=O)[C@@H](CCC(=O)O)NC(=O)[C@H](Cc1ccccc1)NC(=O)[C@@H]1Cc2ccccc2CN1C(=O)[C@@H](N)Cc1ccc(O)cc1", "values": [
      {"measurement": "Ki", "setting": "Mu-type opioid receptor", "value": "> 4500", "unit": "nM"},
      {"measurement": "Ki", "setting": "[1]", "value": 34.9, "unit": "nM"}
    ]},
    {"smiles": "NC(=O)CC[C@H](NC(=O)[C@H](Cc1ccccc1)NC(=O)[C@@H]1Cc2ccccc2CN1C(=O)[C@@H](N)Cc1ccc(O)cc1)C(=O)O", "values": [
      {"measurement": "Ki", "setting": "Mu-type opioid receptor", "value": "> 4500", "unit": "nM"},
      {"measurement": "Ki", "setting": "[1]", "value": 37.7, "unit": "nM"}
    ]},
    {"smiles": "NC(=O)[C@H](CCC(=O)O)NC(=O)[C@H](Cc1ccccc1)NC(=O)[C@H](Cc1ccccc1)NC(=O)[C@@H]1Cc2ccccc2CN1C(=O)[C@@H](N)Cc1ccc(O)cc1", "values": [
      {"measurement": "Ki", "setting": "Mu-type opioid receptor", "value": "> 4500", "unit": "nM"},
      {"measurement": "Ki", "setting": "[1]", "value": 9.9, "unit": "nM"}
    ]},
    {"smiles": "NC(=O)[C@@H](CCC(=O)O)NC(=O)[C@H](Cc1ccccc1)NC(=O)[C@H](Cc1ccccc1)NC(=O)[C@@H]1Cc2ccccc2CN1C(=O)[C@@H](N)Cc1ccc(O)cc1", "values": [
      {"measurement": "Ki", "setting": "Mu-type opioid receptor", "value": 1950, "unit": "nM"},
      {"measurement": "Ki", "setting": "[1]", "value": 7.8, "unit": "nM"}
    ]},
    {"smiles": "NC(=O)[C@@H](CC(=O)O)NC(=O)[C@H](Cc1ccccc1)NC(=O)[C@@H]1Cc2ccccc2CN1C(=O)[C@@H](N)Cc1ccc(O)cc1", "values": [
      {"measurement": "Ki", "setting": "Mu-type opioid receptor", "value": "> 4500", "unit": "nM"},
      {"measurement": "Ki", "setting": "[1]", "value": 69, "unit": "nM"}
    ]},
    {"smiles": "NC(=O)C[C@H](NC(=O)[C@H](Cc1ccccc1)NC(=O)[C@@H]1Cc2ccccc2CN1C(=O)[C@@H](N)Cc1ccc(O)cc1)C(=O)O", "values": [
      {"measurement": "Ki", "setting": "Mu-type opioid receptor", "value": "> 4500", "unit": "nM"},
      {"measurement": "Ki", "setting": "[1]", "value": 61.1, "unit": "nM"}
    ]},
    {"smiles": "CC(=O)NCCCC[C@@H](NC(=O)[C@H](Cc1ccccc1)NC(=O)[C@@H]1Cc2ccccc2CN1C(=O)[C@@H](N)Cc1ccc(O)cc1)C(=O)O", "values": [
      {"measurement": "Ki", "setting": "Mu-type opioid receptor", "value": "> 4500", "unit": "nM"},
      {"measurement": "Ki", "setting": "[1]", "value": 21.6, "unit": "nM"}
    ]},
    {"smiles": "NC(=O)CC[C@@H](NC(=O)[C@H](Cc1ccccc1)NC(=O)[C@H](Cc1ccccc1)NC(=O)[C@@H]1Cc2ccccc2CN1C(=O)[C@@H](N)Cc1ccc(O)cc1)C(=O)O", "values": [
      {"measurement": "Ki", "setting": "Mu-type opioid receptor", "value": "> 4500", "unit": "nM"},
      {"measurement": "Ki", "setting": "[1]", "value": 5.1, "unit": "nM"}
    ]},
    {"smiles": "NC(=O)[C@H](CC(=O)O)NC(=O)[C@H](Cc1ccccc1)NC(=O)[C@@H]1Cc2ccccc2CN1C(=O)[C@@H](N)Cc1ccc(O)cc1", "values": [
      {"measurement": "Ki", "setting": "Mu-type opioid receptor", "value": "> 4500", "unit": "nM"},
      {"measurement": "Ki", "setting": "[1]", "value": 21.4, "unit": "nM"}
    ]},
    {"smiles": "NC(=O)[C@H](CCC(=O)O)NC(=O)[C@H](Cc1ccccc1)NC(=O)[C@@H]1Cc2ccccc2CN1C(=O)[C@@H](N)Cc1ccc(O)cc1", "values": [
      {"measurement": "Ki", "setting": "Mu-type opioid receptor", "value": 4500, "unit": "nM"},
      {"measurement": "Ki", "setting": "[1]", "value": 19.9, "unit": "nM"}
    ]},
    {"smiles": "NC(=O)C[C@@H](NC(=O)[C@H](Cc1ccccc1)NC(=O)[C@@H]1Cc2ccccc2CN1C(=O)[C@@H](N)Cc1ccc(O)cc1)C(=O)O", "values": [
      {"measurement": "Ki", "setting": "Mu-type opioid receptor", "value": "> 4500", "unit": "nM"},
      {"measurement": "Ki", "setting": "[1]", "value": 13.7, "unit": "nM"}
    ]},
    {"smiles": "CC(=O)NCCCC[C@@H](NC(=O)[C@H](Cc1ccccc1)NC(=O)[C@H](Cc1ccccc1)NC(=O)[C@@H]1Cc2ccccc2CN1C(=O)[C@@H](N)Cc1ccc(O)cc1)C(=O)O", "values": [
      {"measurement": "Ki", "setting": "Mu-type opioid receptor", "value": "> 4500", "unit": "nM"},
      {"measurement": "Ki", "setting": "[1]", "value": "16.3 nM and 21.5 nM"}
    ]},
    {"smiles": "N[C@@H](Cc1ccc(O)cc1)C(=O)N1Cc2ccccc2C[C@H]1C(=O)N[C@@H](Cc1ccccc1)C(=O)O", "note": "(H-Tyr-[Tic]-Phe-OH)", "values": [
      {"measurement": "Ki", "setting": "Mu-type opioid receptor", "value": "> 4500", "unit": "nM"},
      {"measurement": "Ki", "setting": "[1]", "value": 148, "unit": "nM"}
    ]},
    {"smiles": "N[C@@H](Cc1ccc(O)cc1)C(=O)N1Cc2ccccc2C[C@H]1C(=O)N[C@@H](Cc1ccccc1)C(=O)N[C@@H](Cc1ccccc1)C(=O)O", "note": "(H-Y[Tic]FF-OH)", "values": [
      {"measurement": "Ki", "setting": "Mu-type opioid receptor", "value": "> 4500", "unit": "nM"},
      {"measurement": "Ki", "setting": "[1]", "value": "6.1 nM and 1.22 nM"}
    ]}
  ]
}
